The values that follow come from ChEMBL document CHEMBL4007483, “Design, synthesis and potent cytotoxic activity of novel 7-(N-[(substituted-sulfonyl)piperazinyl]-methyl)-camptothecin derivatives” (Bioorg Med Chem Lett, 2017).

Where only a bound is given, the exact number is not on record here.

Usually IC50 stands for the concentration needed to halve the response being measured. Low readings indicate higher potency, high ones lower potency.

Format in all cases: functional, cell-based
For experiment [1], the system named is MCF7. Nature of the experiment: Cytotoxicity against human MCF7 cells after 72 hrs by sulforhodamine B assay. Particulars: MCF7, 72 h. The method, boiled down:
(§1)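 Cells seeded at 3–5 × 10^3 per well in RPMI-1640 with 10% FBS containing graded sample concentrations, exposed 72 h. Attached cells fixed with cold 50% trichloroacetic acid 30 min, stained with 0.04% SRB 30 min. Bound dye solubilized in 10 mM Tris-base, absorbance read at 515 nm; IC50 from concentration series.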
On the technique in general: The SRB assay estimates cell density from bound dye.

Experiment [2] deals with A549. Nature of the experiment: Cytotoxicity against human A549 cells after 72 hrs by sulforhodamine B assay. Particulars: A549, 72 h. The method, boiled down: as §1
The test system of experiment [3] is KB. The experiment is described as follows: Cytotoxicity against human KB cells after 72 hrs by sulforhodamine B assay. In short, it runs like this: as §1
Experiment [4] is described as follows: Cytotoxicity against human KBVIN cells after 72 hrs by sulforhodamine B assay. In short, it runs like this: as §1
In experiment [5] the test system is MDA-MB-231. The experiment is described as follows: Cytotoxicity against human MDA-MB-231 cells after 72 hrs by sulforhodamine B assay. Particulars: MDA-MB-231, 72 h. The method, boiled down: as §1

Take `CCc1ccc(S(=O)(=O)N2CCN(Cc3c4c(nc5ccccc35)-c3cc5c(c(=O)n3C4)COC(=O)[C@]5(O)CC)CC2)cc1`: the 50% inhibitory concentration (IC50) in experiment [1] turned out to be 61.8 nM; in experiment [2], 0.65 nM; in experiment [3], 10.9 nM; in experiment [4], 126 nM; in experiment [5], 105 nM.
On the same counts, the results for `CC[C@@]1(O)C(=O)OCc2c1cc1n(c2=O)Cc2c-1nc1ccccc1c2CN1CCN(S(=O)(=O)c2cc(OC)cc(OC)c2)CC1` are 34 nM, 1.42 nM, 2.9 nM, 1.2 nM and 6.4 nM.
For the compound `CC[C@@]1(O)C(=O)OCc2c1cc1n(c2=O)Cc2c-1nc1ccccc1c2CN1CCN(S(=O)(=O)c2ccc(C)cc2)CC1`, the IC50 was found to be 18.2 nM in experiment [1]; 0.89 nM in experiment [2]; 84.5 nM in experiment [3]; 34.6 nM in experiment [4]; 84.2 nM in experiment [5].
On the same counts, the results for `CC[C@@]1(O)C(=O)OCc2c1cc1n(c2=O)Cc2c-1nc1ccccc1c2CN1CCN(S(=O)(=O)c2ccc([N+](=O)[O-])cc2)CC1` are 96.2 nM, 29.7 nM, 55.5 nM, 481 nM and 350 nM.
For `CC[C@@]1(O)C(=O)OCc2c1cc1n(c2=O)Cc2c-1nc1ccccc1c2CN1CCN(S(=O)(=O)c2ccc3ccccc3c2)CC1`, in that order: 81.3 nM, 13 nM, 44.2 nM, 165 nM and 113 nM.
For `CCCCS(=O)(=O)N1CCN(Cc2c3c(nc4ccccc24)-c2cc4c(c(=O)n2C3)COC(=O)[C@]4(O)CC)CC1`, in that order: 74.9 nM, 4.01 nM, 8.5 nM, 203 nM and 134 nM.
As for `CC[C@@]1(O)C(=O)OCc2c1cc1n(c2=O)Cc2c-1nc1ccccc1c2CN1CCN(S(=O)(=O)c2ccccc2)CC1`, the 50% inhibitory concentration (IC50) was found to be 4.9 nM in experiment [1]; 0.25 nM in experiment [2]; 2 nM in experiment [3]; 70.4 nM in experiment [4]; 46.4 nM in experiment [5].
For `CC[C@@]1(O)C(=O)OCc2c1cc1n(c2=O)Cc2c-1nc1ccccc1c2CN1CCN(S(=O)(=O)c2cc(F)cc(F)c2)CC1`, in that order: 56.3 nM, 0.7 nM, 21 nM, 266 nM and 82.6 nM.
For the compound `CC[C@@]1(O)C(=O)OCc2c1cc1n(c2=O)Cc2c-1nc1ccccc1c2CN1CCN(S(=O)(=O)c2cccnc2)CC1`, the IC50 turned out to be 61 nM in experiment [1]; 21.9 nM in experiment [2]; 67.8 nM in experiment [3]; 327 nM in experiment [4]; 106 nM in experiment [5].
On the same counts, the results for `CC[C@@]1(O)C(=O)OCc2c1cc1n(c2=O)Cc2c-1nc1ccccc1c2CN1CCN(S(=O)(=O)c2cccs2)CC1` are 8 nM, 0.21 nM, 71.3 nM, 57.5 nM and 30.5 nM.
As to `CC[C@@]1(O)C(=O)OCc2c1cc1n(c2=O)Cc2cc3ccccc3nc2-1` [CAMPTOTHECIN], the half-maximal inhibitory concentration (IC50) in experiment [1] worked out at 87.5 nM; in experiment [2], 8.63 nM; in experiment [3], 50 nM; in experiment [4] it was 15.7 nM; in experiment [5] it was 307 nM.
For `CC[C@@]1(O)C(=O)OCc2c1cc1n(c2=O)Cc2c-1nc1ccccc1c2CN1CCN(S(=O)(=O)c2ccc(C(C)C)cc2)CC1`, in that order: 67.6 nM, 4.37 nM, 15.9 nM, 81.4 nM and 122 nM.
For the compound `CC[C@@]1(O)C(=O)OCc2c1cc1n(c2=O)Cc2c-1nc1ccccc1c2CN1CCN(S(=O)(=O)c2ccc(Cl)cc2)CC1`, the concentration for half-maximal inhibition (IC50) in experiment [1] turned out to be 34.5 nM; in experiment [2], 6.92 nM; in experiment [3], 96.9 nM; in experiment [4] it was 20.2 nM; in experiment [5], 75.4 nM.
`CC[C@@]1(O)C(=O)OCc2c1cc1n(c2=O)Cc2cc3c(CN(C)C)c(O)ccc3nc2-1` [TOPOTECAN] returned an IC50 in experiment [4] of 287 nM. In other words, the sub-micromolar range.
As for `CC[C@@]1(O)C(=O)OCc2c1cc1n(c2=O)Cc2c-1nc1ccccc1c2CN1CCN(S(=O)(=O)N(C)C)CC1`, the IC50 was determined as 71.5 nM in experiment [1]; 7.22 nM in experiment [2]; 78.6 nM in experiment [3]; 141 nM in experiment [4]; 336 nM in experiment [5].
In the case of `CC[C@@]1(O)C(=O)OCc2c1cc1n(c2=O)Cc2c-1nc1ccccc1c2CN1CCN(S(=O)(=O)c2ccc(F)cc2)CC1`, the half-inhibitory concentration (IC50) in experiment [1] was 37.6 nM; in experiment [2] it was 0.5 nM; in experiment [3] it was 76.3 nM; in experiment [4], 25.7 nM; in experiment [5], 62.8 nM.
On the same counts, the results for `CC[C@@]1(O)C(=O)OCc2c1cc1n(c2=O)Cc2c-1nc1ccccc1c2CN1CCN(S(=O)(=O)c2ccc(OC)cc2)CC1` are 70.9 nM, 5.36 nM, 20.7 nM, 142 nM and 124 nM.
`CCc1c2c(nc3ccc(OC(=O)N4CCC(N5CCCCC5)CC4)cc13)-c1cc3c(c(=O)n1C2)COC(=O)[C@]3(O)CC` [IRINOTECAN]: the 50% inhibitory concentration (IC50) in experiment [4] is over 20000 nM.
For the compound `CC[C@@]1(O)C(=O)OCc2c1cc1n(c2=O)Cc2c-1nc1ccccc1c2CN1CCN(S(=O)(=O)Cc2ccccc2)CC1`, the IC50 was 362 nM in experiment [1]; 27.4 nM in experiment [2]; 195 nM in experiment [3]; 416 nM in experiment [4]; 552 nM in experiment [5].
